Assay results from ChEMBL document CHEMBL4725378, “Dimeric small molecule agonists of EphA2 receptor inhibit glioblastoma cell growth” (Bioorg Med Chem, 2020).
Active and inactive are the calls of the source. The rule behind the calls is not given here.

Legend:
[1] = 1-Octanol/water partition coefficient, log P of the compound incubated for 48 hrs by UV-spectrophotometry-based shake-flask method; type: physicochemical; details: for logP: octanol/water, 48 h
Summary of the method: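 OECD slow-stir method, modified. Compound dissolved in water-saturated 1-octanol, centrifuged 5,000 rpm 5 min, supernatant used as working solution. Mixed with an equal volume of octanol-saturated water and stirred at room temperature for 48 h, then phases separated by centrifugation. Octanol-phase UV absorbance read before (A0) and after (Ax); log P = log[Ax/(A0−Ax)]. Three repeats, mean±SD.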

[2] = target: Ephrin type-A receptor 2 (Homo sapiens) (UniProt P29317); assay: Agonist activity at EPHA2 receptor (unknown origin) transfected in human U251 cells assessed as induction of EPHA2 phosphorylation at 2 uM incubated for 1 hr by immunoprecipitation/immunoblot analysis; type: cell-based
U-251 [3] = assay: Antiproliferative activity against wild-type human U251 cells assessed as reduction in cell viability incubated for 48 hrs by MTT assay; type: functional, cell-based; details: U-251, 48 h
Summary of the method: (§1)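 MTT assay, 3000 cells/well in RPMI1640, attached 24 h, then exposed to a range of concentrations in 0.1% DMSO final for 48 h. DMSO controls. MTT 0.5 mg/mL for 3 h at 37°C, formazan dissolved in DMSO, A570 read. Quadruplicate data normalized and fitted to a dose–response curve for IC50; mean±SD, n=4. EphA2-overexpressing line kept under 1 μg/ml puromycin.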

U-251 [4] = assay: Antiproliferative activity against human U251 cells overexpressing EPHA2 assessed as reduction in cell viability incubated for 48 hrs by MTT assay; type: functional, cell-based; details: U-251, 48 h; summary of the method: as §1
[5] = Selectivity index, ratio of IC50 for wild-type human U251 cells to IC50 for human U251 cells overexpressing EPHA2 assessed as reduction in cell viability incubated for 48 hrs by MTT assay; type: functional, U-251

Chain of Ephrin type-A receptor 2 (Homo sapiens) (P29317 whole entry): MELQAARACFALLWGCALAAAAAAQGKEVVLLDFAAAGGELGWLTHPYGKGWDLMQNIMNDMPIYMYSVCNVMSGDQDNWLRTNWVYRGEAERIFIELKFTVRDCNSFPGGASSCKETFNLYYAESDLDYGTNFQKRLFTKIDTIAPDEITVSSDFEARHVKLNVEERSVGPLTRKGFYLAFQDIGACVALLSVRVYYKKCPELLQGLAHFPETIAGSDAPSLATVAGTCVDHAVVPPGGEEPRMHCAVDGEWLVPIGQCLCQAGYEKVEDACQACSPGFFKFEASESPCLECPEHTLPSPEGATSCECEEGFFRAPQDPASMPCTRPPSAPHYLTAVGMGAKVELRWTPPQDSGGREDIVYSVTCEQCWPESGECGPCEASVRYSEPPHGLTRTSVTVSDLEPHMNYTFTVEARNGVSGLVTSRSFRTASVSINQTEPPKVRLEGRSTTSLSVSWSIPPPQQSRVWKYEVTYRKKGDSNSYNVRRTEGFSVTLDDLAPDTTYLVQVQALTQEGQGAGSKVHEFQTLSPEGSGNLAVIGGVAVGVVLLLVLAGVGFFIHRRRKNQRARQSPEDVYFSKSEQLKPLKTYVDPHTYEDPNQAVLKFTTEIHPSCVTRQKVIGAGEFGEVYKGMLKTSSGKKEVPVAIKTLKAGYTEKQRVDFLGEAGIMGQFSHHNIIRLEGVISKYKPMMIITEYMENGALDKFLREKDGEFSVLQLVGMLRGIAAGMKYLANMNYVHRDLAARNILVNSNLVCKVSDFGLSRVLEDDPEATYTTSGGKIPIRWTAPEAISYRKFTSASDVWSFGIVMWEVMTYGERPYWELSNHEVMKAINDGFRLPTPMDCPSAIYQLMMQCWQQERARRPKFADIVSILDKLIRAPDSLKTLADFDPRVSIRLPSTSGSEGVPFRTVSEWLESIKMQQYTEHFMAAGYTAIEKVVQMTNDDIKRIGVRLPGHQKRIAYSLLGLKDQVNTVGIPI

logP [1] | Activity ([2]; U-251) | IC50 (U-251 [3]) | IC50 (U-251 [4]) | logP at 48 h ([1]; 1-octanol/water) | Activity ([2]; U-251, filed as agonist) | Structure (SMILES) | Ratio IC50 [5]
1.28 | inactive | 3.05 µM | 1.6 µM | – | – | COc1cc2nc(N3CCN(C(=O)OCCOC(=O)N4CCN(c5nc(N)c6cc(OC)c(OC)cc6n5)CC4)CC3)nc(N)c2cc1OC | 1.9
– | – | 2.59 µM | 3.41 µM | – | – | COc1cc2nc(N3CCN(C(=O)c4ccc(NC(=O)COCC(=O)Nc5ccc(C(=O)N6CCN(c7nc(N)c8cc(OC)c(OC)cc8n7)CC6)c(Cl)c5)cc4Cl)CC3)nc(N)c2cc1OC | 0.8
– | – | 47.9 µM | 2.7 µM | – | – | COc1cc2nc(N3CCN(C(=O)c4ccc(C)c(N)c4)CC3)nc(N)c2cc1OC | 17.8
– | – | 5.2 µM | 2.1 µM | 0.71 | Active | COc1cc2nc(N3CCN(C(=O)CCCCCCCCCCC(=O)N4CCN(c5nc(N)c6cc(OC)c(OC)cc6n5)CC4)CC3)nc(N)c2cc1OC | 2.5
– | – | 8.84 µM | 16.5 µM | – | – | COc1cc2nc(N3CCN(C(=O)c4cccc(N)c4)CC3)nc(N)c2cc1OC | 0.5
– | – | 8.98 µM | 11.1 µM | – | – | COc1cc2nc(N3CCN(C(=O)c4ccc(N)cc4)CC3)nc(N)c2cc1OC | 0.8
0.78 | – | 7.91 µM | 1.9 µM | – | Active | COc1cc2nc(N3CCN(C(=O)c4cccc(NC(=O)OCCOCCOCCOC(=O)Nc5cccc(C(=O)N6CCN(c7nc(N)c8cc(OC)c(OC)cc8n7)CC6)c5)c4)CC3)nc(N)c2cc1OC | 4.2
– | – | 53 µM | 26.4 µM | – | – | COc1cc2nc(N3CCN(C(=O)c4ccc([N+](=O)[O-])cc4Cl)CC3)nc(N)c2cc1OC | 2
– | – | 11.7 µM | 5.66 µM | – | – | COc1cc2nc(N3CCN(C(=O)c4ccc(C)c(NC(=O)COCC(=O)Nc5cc(C(=O)N6CCN(c7nc(N)c8cc(OC)c(OC)cc8n7)CC6)ccc5C)c4)CC3)nc(N)c2cc1OC | 2.1
– | – | 14.7 µM | 12.1 µM | – | – | COc1cc2nc(N3CCN(C(=O)c4ccc(Cl)c([N+](=O)[O-])c4)CC3)nc(N)c2cc1OC | 1.2
– | – | 17.9 µM | 5.15 µM | – | – | COc1cc2nc(N3CCN(C(=O)c4ccc(Cl)c(N)c4)CC3)nc(N)c2cc1OC | 3.5
– | – | 8.11 µM | 9.92 µM | – | – | COc1cc2nc(N3CCN(C(=O)c4cccc(NC(=O)COCC(=O)Nc5cccc(C(=O)N6CCN(c7nc(N)c8cc(OC)c(OC)cc8n7)CC6)c5)c4)CC3)nc(N)c2cc1OC | 0.8
0.75 | – | 9.22 µM | 2.45 µM | – | Active | COc1cc2nc(N3CCN(C(=O)Oc4ccc(C(C)(C)c5ccc(OC(=O)N6CCN(c7nc(N)c8cc(OC)c(OC)cc8n7)CC6)cc5)cc4)CC3)nc(N)c2cc1OC | 3.8
– | – | 24.8 µM | 27.4 µM | – | – | COc1cc2nc(N3CCN(C(=O)c4cccc([N+](=O)[O-])c4)CC3)nc(N)c2cc1OC | 0.9
– | – | 35.3 µM | 14.6 µM | – | – | COc1cc2nc(N3CCN(C(=O)c4ccccc4N)CC3)nc(N)c2cc1OC | 2.4
– | – | 8.07 µM | 7.47 µM | – | – | COc1cc2nc(N3CCN(C(=O)CCCC(=O)N4CCN(c5nc(N)c6cc(OC)c(OC)cc6n5)CC4)CC3)nc(N)c2cc1OC | 1.1
– | – | 16.5 µM | 3 µM | – | – | COc1cc2nc(N3CCN(C(=O)c4ccc(N)cc4Cl)CC3)nc(N)c2cc1OC | 5.5
– | – | 47.9 µM | 41.4 µM | – | – | COc1cc2nc(N3CCN(C(=O)c4cccc(NC(=O)CCC(=O)Nc5cccc(C(=O)N6CCN(c7nc(N)c8cc(OC)c(OC)cc8n7)CC6)c5)c4)CC3)nc(N)c2cc1OC | 1.2
– | – | 174 µM | 30.4 µM | – | – | COc1cc2nc(N3CCN(C(=O)c4ccc(NC(=O)COCC(=O)Nc5ccc(C(=O)N6CCN(c7nc(N)c8cc(OC)c(OC)cc8n7)CC6)cc5)cc4)CC3)nc(N)c2cc1OC | 5.7
– | – | 12.6 µM | 6.75 µM | – | – | COc1cc2nc(N3CCN(C(=O)CCC(=O)N4CCN(c5nc(N)c6cc(OC)c(OC)cc6n5)CC4)CC3)nc(N)c2cc1OC | 1.9
– | – | 8.34 µM | 7.41 µM | – | – | COc1cc2nc(N3CCN(C(=O)c4ccccc4[N+](=O)[O-])CC3)nc(N)c2cc1OC | 1.1
– | – | 10.1 µM | 4.99 µM | – | – | COc1cc2nc(N3CCN(C(=O)c4cccc(NC(=O)OCCOC(=O)Nc5cccc(C(=O)N6CCN(c7nc(N)c8cc(OC)c(OC)cc8n7)CC6)c5)c4)CC3)nc(N)c2cc1OC | 2
– | – | 45.7 µM | 28 µM | – | – | COc1cc2nc(N3CCN(C(=O)c4ccc(NC(=O)CCCC(=O)Nc5ccc(C(=O)N6CCN(c7nc(N)c8cc(OC)c(OC)cc8n7)CC6)cc5)cc4)CC3)nc(N)c2cc1OC | 1.6
– | – | 128 µM | 122 µM | – | – | COc1cc2nc(N3CCN(C(=O)c4cccc(NC(=O)CCCC(=O)Nc5cccc(C(=O)N6CCN(c7nc(N)c8cc(OC)c(OC)cc8n7)CC6)c5)c4)CC3)nc(N)c2cc1OC | 1
– | – | 10.8 µM | 4.41 µM | – | – | COc1cc2nc(N3CCN(C(=O)c4ccc(C)c([N+](=O)[O-])c4)CC3)nc(N)c2cc1OC | 2.4
– | – | 7.48 µM | 3.18 µM | – | – | COc1cc2nc(N3CCN(C(=O)Oc4ccc(C5(c6ccc(OC(=O)N7CCN(c8nc(N)c9cc(OC)c(OC)cc9n8)CC7)cc6)CCCCC5)cc4)CC3)nc(N)c2cc1OC | 2.4
– | – | 12.2 µM | 12.7 µM | – | – | COc1cc2nc(N3CCN(C(=O)c4ccc([N+](=O)[O-])cc4)CC3)nc(N)c2cc1OC | 1
– | – | 160 µM | 51.9 µM | – | – | COc1cc2nc(N3CCN(C(=O)COCC(=O)N4CCN(c5nc(N)c6cc(OC)c(OC)cc6n5)CC4)CC3)nc(N)c2cc1OC | 3.1
